According to ChEMBL document CHEMBL3272167, “Antimalarials. 3. 1,2,4-Triazines” (J Med Chem, 1976):
Calls of active or inactive are those of the source. No cut-off for these calls is given here.

How the values were obtained:
Mus musculus [1] = test: Toxicity in trophozoite Plasmodium berghei infected in sc dosed mouse administered as single dose 72 hrs after parasite infection; type: organism-based; conditions: in vivo
Outline: (§1)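 Mice were infected with P. berghei trophozoites and given one subcutaneous dose of test compound 72 h later, up to a maximum of 640 mg/kg. Mean survival time of treated mice was compared with untreated controls. A 2.5-day prolongation counted as significant, and activity required a mean survival of at least 12 days. Cure meant 60-day survival without parasitemia.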

Plasmodium berghei [2] = test: Antimalarial activity against trophozoite Plasmodium berghei infected in mouse assessed as increase in mean survival time at 640 mg/kg, sc administered as single dose 72 hrs after parasite infection; type: functional; conditions: route subcutaneous
Outline: (§2)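 Mice were infected with P. berghei trophozoites and given one subcutaneous dose of test compound 72 h later. The read-out was the increase in mean survival time of treated over control animals (MSTT vs MSTC); prolongation of 2.5 days was taken as significant, and a 12-day minimum mean survival was required for activity. Survivors at 60 days without parasitemia counted as cured. The maximum dose was 640 mg/kg.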

Plasmodium berghei [3] = test: Antimalarial activity against trophozoite Plasmodium berghei infected in mouse assessed as increase in mean survival time administered as single dose 72 hrs after parasite infection; type: functional, organism-based; outline: as §1
Plasmodium gallinaceum [4] = test: Antimalarial activity against Plasmodium gallinaceum infected in chick assessed as increase in mean survival time at 80 mg/kg, sc administered as single dose 72 hrs after parasite infection; conditions: route subcutaneous
Plasmodium gallinaceum [5] = test: Antimalarial activity against Plasmodium gallinaceum infected in chick assessed as increase in mean survival time at 320 mg/kg, sc administered as single dose 72 hrs after parasite infection; conditions: route subcutaneous
Plasmodium berghei [6] = test: Antimalarial activity against trophozoite Plasmodium berghei infected in mouse assessed as increase in mean survival time at 320 mg/kg, sc administered as single dose 72 hrs after parasite infection; type: functional; conditions: route subcutaneous; outline: as §2
Plasmodium berghei [7] = test: Antimalarial activity against trophozoite Plasmodium berghei infected in mouse assessed as increase in mean survival time at 160 mg/kg, sc administered as single dose 72 hrs after parasite infection; type: functional; conditions: route subcutaneous; outline: as §2
Plasmodium gallinaceum [8] = test: Antimalarial activity against Plasmodium gallinaceum infected in chick assessed as increase in mean survival time at 160 mg/kg, sc administered as single dose 72 hrs after parasite infection; conditions: route subcutaneous
Plasmodium gallinaceum [9] = test: Antimalarial activity against Plasmodium gallinaceum infected in chick assessed as increase in mean survival time at 480 mg/kg, sc administered as single dose 72 hrs after parasite infection; conditions: route subcutaneous
Mus musculus [10] = test: Toxicity in trophozoite Plasmodium berghei infected in mouse at 640 mg/kg, sc administered as single dose 72 hrs after parasite infection; type: organism-based; design: dose 640 mg/kg, route subcutaneous; conditions: in vivo; outline: as §1
Gallus gallus (chicken) [11] = test: Toxicity in Plasmodium gallinaceum infected in chick at 480 mg/kg, sc administered as single dose 72 hrs after parasite infection; conditions: in vivo
Plasmodium berghei [12] = test: Antimalarial activity against trophozoite Plasmodium berghei infected in mouse assessed as increase in mean survival time at 40 mg/kg, sc administered as single dose 72 hrs after parasite infection; type: functional; conditions: route subcutaneous; outline: as §2
Plasmodium berghei [13] = test: Antimalarial activity against trophozoite Plasmodium berghei infected in mouse assessed as increase in mean survival time at 80 mg/kg, sc administered as single dose 72 hrs after parasite infection; type: functional; conditions: route subcutaneous; outline: as §2
Plasmodium berghei [14] = test: Antimalarial activity against trophozoite Plasmodium berghei infected in mouse assessed as increase in mean survival time at 20 mg/kg, sc administered as single dose 72 hrs after parasite infection; type: functional; conditions: route subcutaneous; outline: as §2
Plasmodium gallinaceum [15] = test: Antimalarial activity against Plasmodium gallinaceum infected in chick assessed as increase in mean survival time at 240 mg/kg, sc administered as single dose 72 hrs after parasite infection; conditions: route subcutaneous
Plasmodium berghei [16] = test: Antimalarial activity against trophozoite Plasmodium berghei infected in mouse assessed as increase in mean survival time at 10 mg/kg, sc administered as single dose 72 hrs after parasite infection; type: functional; conditions: route subcutaneous; outline: as §2
Plasmodium gallinaceum [17] = test: Antimalarial activity against Plasmodium gallinaceum infected in chick assessed as increase in mean survival time at 640 mg/kg, sc administered as single dose 72 hrs after parasite infection; conditions: route subcutaneous
Gallus gallus (chicken) [18] = test: Toxicity in Plasmodium gallinaceum infected in chick at 640 mg/kg, sc administered as single dose 72 hrs after parasite infection; conditions: in vivo

N#C/C(=N/NC(=N)N)c1cccs1.O=[N+]([O-])O
Activity (Mus musculus [1]): Toxic

Cc1nnc(N)nc1C
MST (Plasmodium berghei [2]): 4.2 days | Activity (Plasmodium berghei [3]): inactive

CS(=O)(=O)c1ccc(-c2nnc(N)nc2N)cc1
Activity (Mus musculus [1]): Toxic

Nc1nnc(-c2ccc3c(c2)OCO3)c(N)n1
T/C (Plasmodium gallinaceum [4]): 1.7 | T/C (Plasmodium berghei [2]): 15.4 | T/C (Plasmodium gallinaceum [5]): 3.2 | T/C (Plasmodium berghei [6]): 12.2 | T/C (Plasmodium berghei [7]): 7.1 | T/C (Plasmodium gallinaceum [8]): 3.2

Cc1n[nH]c(=S)[nH]c1=O
Activity (Mus musculus [1]): Toxic

CN(C)/C=N/c1nnc(-c2ccc3c(c2)OCO3)c(/N=C/N(C)C)n1
T/C (Plasmodium gallinaceum [9]): 1.5 | MST (Plasmodium berghei [2]): 5.9 days | Activity (Plasmodium berghei [3]): inactive

Cc1ccc(-c2nnc(N)nc2N)cc1Cl
T/C (Plasmodium berghei [2]): 9.9

COc1ccc(-c2nnc(/N=C/N(C)C)nc2/N=C/N(C)C)cc1OC
Activity (Plasmodium berghei [3]): inactive

Nc1nnc(-c2ccc(C(F)(F)F)cc2)c(N)n1
Activity (Mus musculus [10]): Toxic | Activity (Gallus gallus (chicken) [11]): Toxic | T/C (Plasmodium berghei [12]): 12.8 | T/C (Plasmodium berghei [13]): 0 | T/C (Plasmodium gallinaceum [9]): 9.9 | T/C (Plasmodium berghei [2]): 0 | T/C (Plasmodium berghei [14]): 12.8 | T/C (Plasmodium gallinaceum [15]): 6.4 | T/C (Plasmodium berghei [16]): 6.8 | T/C (Plasmodium berghei [6]): 0 | T/C (Plasmodium berghei [7]): 0 | T/C (Plasmodium gallinaceum [17]): 9.9

COc1ccc(-c2nnc(NC(=O)Nc3ccccc3)nc2N)cc1OC
Activity (Plasmodium berghei [3]): inactive

Nc1nnc(-c2cccc(C(F)(F)F)c2)c(N)n1
MST (Plasmodium berghei [2]): 4.6 days | T/C (Plasmodium gallinaceum [5]): 1.5 | T/C (Plasmodium gallinaceum [15]): 2.2

COc1ccc(-c2nnc(N)nc2N)cc1OC
MST (Plasmodium berghei [2]): 11.7 days | T/C (Plasmodium gallinaceum [5]): 7 | MST (Plasmodium berghei [6]): 10.1 days

Cc1ccc(S(=O)(=O)NC(=O)Nc2nnc(-c3ccc4c(c3)OCO4)c(N)n2)cc1
Activity (Plasmodium berghei [3]): inactive

CSc1nnc(C)c(SC)n1
Activity (Mus musculus [1]): Toxic

Cc1ccc(-c2nnc(N)nc2N)cc1C
MST (Plasmodium berghei [2]): 4.9 days

Cc1nnc(S)nc1S
Activity (Mus musculus [1]): Toxic | T/C (Plasmodium gallinaceum [17]): 4.4 | Activity (Gallus gallus (chicken) [18]): Toxic

Nc1nnc(-c2ccccc2)c(-c2ccccc2)n1
Activity (Mus musculus [1]): Toxic
